# Experimental data from ChEMBL document CHEMBL1909512, “Indolin-2-one p38α inhibitors III: bioisosteric amide replacement” (Bioorg Med Chem Lett, 2011).
# What was measured:
# Blood = test: Inhibition of LPS-induced TNFalpha release in human whole blood after 24 hrs by ELISA; format: functional, tissue-based
# [1] = target: T1, Mitogen-activated protein kinase 14 (Homo sapiens, UniProt Q16539)
# CHO [2] = test: Cytotoxicity against CHO cells at 200 uM; format: cell-based, Cricetulus griseus; settings: chinese hamster
# Liver microsomes [3] = test: Metabolic stability in human liver microsomes assessed as compound turnover at 5 uM after 30 mins in absence of NADPH; format: ADME, Microsome; settings: 0.5 h
# [4] = Apparent passive permeability from apical to basolateral side of the human Caco2 cells at 12.5 uM; format: ADME, cell-based; settings: Caco-2
# In short: (§1)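 Passive permeability across Caco-2 monolayer measured with 12.5 µM test compound in both directions (apical-to-basal and basal-to-apical); Papp reported in 10^-6 cm/s.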
# [5] = Metabolic stability in rat liver microsomes assessed as compound turnover at 5 uM after 30 mins in presence of NADPH; format: ADME, Microsome; settings: read-out: Drug metabolism
# In short: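 5 µM test compound incubated with rat or human hepatic microsomes (1 mg/mL) plus NADPH for 30 min at 37 °C; result given as % turnover.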
# [6] = Metabolic stability in human liver microsomes assessed as compound turnover at 5 uM after 30 mins in presence of NADPH; format: ADME, Microsome; settings: read-out: Drug metabolism
# [7] = Apparent passive permeability from basolateral to apical side of the human Caco2 cells at 12.5 uM; format: ADME, cell-based; settings: Caco-2; in short: as §1
# [8] = AUC (0 to infinity) in rat at 10 mg/kg, po; format: ADME, organism-based; design: time infinity, dose 10 mg/kg, route oral; settings: plasma
# [9] = Mean residence time in rat at 1 mg/kg, iv; format: ADME, organism-based; design: dose 1 mg/kg, route intravenous; settings: in vivo
# Liver microsomes [10] = test: Metabolic stability in human liver microsomes in absence of NADPH; format: ADME, Microsome
# Cytochrome P450 3A4 = Cytochrome P450 3A4 (Homo sapiens, UniProt P08684); test: Inhibition of human CYP3A4; format: ADME
# Chain of Cytochrome P450 3A4 (P08684 whole entry): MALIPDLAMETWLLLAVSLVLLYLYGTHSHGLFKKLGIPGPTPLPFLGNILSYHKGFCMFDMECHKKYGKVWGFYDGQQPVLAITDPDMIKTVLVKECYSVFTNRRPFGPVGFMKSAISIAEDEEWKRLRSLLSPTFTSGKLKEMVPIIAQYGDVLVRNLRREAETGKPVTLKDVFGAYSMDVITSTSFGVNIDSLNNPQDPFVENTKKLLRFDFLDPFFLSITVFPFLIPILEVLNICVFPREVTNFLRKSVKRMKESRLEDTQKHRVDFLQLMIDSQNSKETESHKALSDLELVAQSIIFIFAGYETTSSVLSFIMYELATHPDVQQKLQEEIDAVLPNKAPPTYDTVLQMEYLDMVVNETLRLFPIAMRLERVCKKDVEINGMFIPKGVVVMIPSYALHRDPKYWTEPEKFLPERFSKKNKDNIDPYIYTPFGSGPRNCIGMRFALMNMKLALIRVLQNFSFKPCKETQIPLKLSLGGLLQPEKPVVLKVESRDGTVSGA
# Rattus norvegicus = test: Antiinflammatory activity in rat assessed as inhibition of LPS-induced TNFalpha production plasma administered orally 1 hr prior to LPS challenge measured after 1.5 hrs by ELISA; format: functional
# [11] = Clearance in rat at 1 mg/kg, iv; format: ADME, organism-based; design: dose 1 mg/kg, route intravenous; settings: in vivo
# [12] = target: T2, 5-hydroxytryptamine receptor 1B (Homo sapiens, UniProt P28222); test: Inhibition of 5-HT1B
# T2 sequence (P28222 whole entry): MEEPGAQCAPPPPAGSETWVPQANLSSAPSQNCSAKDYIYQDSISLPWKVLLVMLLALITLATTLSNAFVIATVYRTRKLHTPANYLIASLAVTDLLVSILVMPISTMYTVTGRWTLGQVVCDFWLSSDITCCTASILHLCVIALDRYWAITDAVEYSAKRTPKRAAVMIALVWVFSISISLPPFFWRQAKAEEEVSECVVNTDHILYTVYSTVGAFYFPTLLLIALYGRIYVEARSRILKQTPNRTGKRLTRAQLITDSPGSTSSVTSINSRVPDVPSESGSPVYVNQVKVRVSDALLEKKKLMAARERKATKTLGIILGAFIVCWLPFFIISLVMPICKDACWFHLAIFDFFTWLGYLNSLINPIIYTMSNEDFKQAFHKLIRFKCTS
# [13] = AUC (0 to infinity) in rat at 1 mg/kg, iv; format: ADME, organism-based; design: time infinity, dose 1 mg/kg, route intravenous; settings: plasma
# [14] = target: T3, High affinity nerve growth factor receptor (Homo sapiens, UniProt P04629); settings: 10 uM
# Target sequence in this assay (P04629 33-796 limits assumed): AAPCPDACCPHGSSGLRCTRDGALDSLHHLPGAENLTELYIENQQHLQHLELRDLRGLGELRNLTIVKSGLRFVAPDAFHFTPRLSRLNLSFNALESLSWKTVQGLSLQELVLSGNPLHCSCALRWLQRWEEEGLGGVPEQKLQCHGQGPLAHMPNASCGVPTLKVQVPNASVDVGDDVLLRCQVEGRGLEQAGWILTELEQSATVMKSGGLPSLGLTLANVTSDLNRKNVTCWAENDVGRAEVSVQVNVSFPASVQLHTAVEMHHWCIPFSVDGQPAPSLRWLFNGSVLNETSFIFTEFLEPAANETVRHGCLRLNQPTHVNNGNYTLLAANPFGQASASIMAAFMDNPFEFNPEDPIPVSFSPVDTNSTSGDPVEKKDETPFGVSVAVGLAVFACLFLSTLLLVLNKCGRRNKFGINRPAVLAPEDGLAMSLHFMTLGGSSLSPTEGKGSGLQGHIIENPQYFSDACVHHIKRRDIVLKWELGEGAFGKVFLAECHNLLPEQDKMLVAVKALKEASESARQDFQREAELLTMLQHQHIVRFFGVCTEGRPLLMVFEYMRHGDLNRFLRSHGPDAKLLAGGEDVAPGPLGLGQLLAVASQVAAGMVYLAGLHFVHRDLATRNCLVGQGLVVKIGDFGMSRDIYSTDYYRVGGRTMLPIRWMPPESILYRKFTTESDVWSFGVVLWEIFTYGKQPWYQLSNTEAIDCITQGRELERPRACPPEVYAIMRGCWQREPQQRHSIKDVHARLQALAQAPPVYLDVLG
# Cytochrome P450 1A2 = target: T4, Cytochrome P450 1A2 (Homo sapiens, UniProt P05177); test: Inhibition of human CYP1A2; format: ADME
# T4 sequence (P05177 whole entry): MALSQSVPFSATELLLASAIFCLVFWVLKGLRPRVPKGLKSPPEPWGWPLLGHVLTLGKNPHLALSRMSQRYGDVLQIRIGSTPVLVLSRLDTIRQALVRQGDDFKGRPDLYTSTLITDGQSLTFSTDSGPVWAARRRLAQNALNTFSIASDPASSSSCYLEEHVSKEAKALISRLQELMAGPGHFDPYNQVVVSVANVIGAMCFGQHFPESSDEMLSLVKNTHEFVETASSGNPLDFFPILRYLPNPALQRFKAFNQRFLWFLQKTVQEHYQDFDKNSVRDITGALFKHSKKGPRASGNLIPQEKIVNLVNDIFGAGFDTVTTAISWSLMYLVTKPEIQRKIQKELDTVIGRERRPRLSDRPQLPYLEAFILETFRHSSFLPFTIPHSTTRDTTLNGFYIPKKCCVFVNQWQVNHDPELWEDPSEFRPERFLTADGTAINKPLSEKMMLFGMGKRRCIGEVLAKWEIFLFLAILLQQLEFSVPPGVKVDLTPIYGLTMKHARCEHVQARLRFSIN
# Liver microsomes [15] = test: Metabolic stability in rat liver microsomes in absence of NADPH; format: ADME, Microsome
# [16] = Cmax in rat at 1 mg/kg, iv; format: ADME, organism-based; design: dose 1 mg/kg, route intravenous; settings: in vivo
# [17] = Volume of distribution at steady state in rat at 1 mg/kg, iv; format: ADME, organism-based; design: dose 1 mg/kg, route intravenous; settings: in vivo, read-out: Vdss
# Cytochrome P450 2C19 = Cytochrome P450 2C19 (Homo sapiens, UniProt P33261); test: Inhibition of human CYP2C19; format: ADME
# Chain of Cytochrome P450 2C19 (P33261 whole entry): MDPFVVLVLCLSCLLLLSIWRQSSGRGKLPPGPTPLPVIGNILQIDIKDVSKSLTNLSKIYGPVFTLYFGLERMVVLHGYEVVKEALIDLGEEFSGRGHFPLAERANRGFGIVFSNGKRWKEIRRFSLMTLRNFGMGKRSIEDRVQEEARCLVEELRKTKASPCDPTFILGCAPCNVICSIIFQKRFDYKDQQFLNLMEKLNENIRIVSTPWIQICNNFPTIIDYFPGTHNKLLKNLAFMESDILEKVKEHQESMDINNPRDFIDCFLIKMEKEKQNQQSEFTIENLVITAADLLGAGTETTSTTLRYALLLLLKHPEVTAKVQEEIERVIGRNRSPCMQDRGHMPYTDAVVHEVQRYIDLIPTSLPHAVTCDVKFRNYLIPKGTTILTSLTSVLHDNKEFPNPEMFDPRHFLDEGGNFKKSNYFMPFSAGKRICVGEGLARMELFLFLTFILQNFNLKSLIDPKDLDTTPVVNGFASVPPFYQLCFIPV
# [18] = Oral bioavailability in rat at 10 mg/kg; format: ADME, organism-based; settings: in vivo
# [19] = Cmax in rat at 10 mg/kg, po; format: ADME, organism-based; design: dose 10 mg/kg, route oral; settings: in vivo
# hERG = hERG (Homo sapiens, UniProt Q12809); test: Inhibition of human ERG expressed in HEK293 cells at 10 uM; format: cell-based; settings: HEK293 cells that express hERG
# [20] = target: T2, 5-hydroxytryptamine receptor 1B; settings: 10 uM
# [21] = Half life in rat at 1 mg/kg, iv; format: ADME, organism-based; design: dose 1 mg/kg, route intravenous; settings: in vivo
# Cytochrome P450 2C9 = Cytochrome P450 2C9 (Homo sapiens, UniProt P11712); test: Inhibition of human CYP2C9; format: ADME
# Chain of Cytochrome P450 2C9 (P11712 whole entry): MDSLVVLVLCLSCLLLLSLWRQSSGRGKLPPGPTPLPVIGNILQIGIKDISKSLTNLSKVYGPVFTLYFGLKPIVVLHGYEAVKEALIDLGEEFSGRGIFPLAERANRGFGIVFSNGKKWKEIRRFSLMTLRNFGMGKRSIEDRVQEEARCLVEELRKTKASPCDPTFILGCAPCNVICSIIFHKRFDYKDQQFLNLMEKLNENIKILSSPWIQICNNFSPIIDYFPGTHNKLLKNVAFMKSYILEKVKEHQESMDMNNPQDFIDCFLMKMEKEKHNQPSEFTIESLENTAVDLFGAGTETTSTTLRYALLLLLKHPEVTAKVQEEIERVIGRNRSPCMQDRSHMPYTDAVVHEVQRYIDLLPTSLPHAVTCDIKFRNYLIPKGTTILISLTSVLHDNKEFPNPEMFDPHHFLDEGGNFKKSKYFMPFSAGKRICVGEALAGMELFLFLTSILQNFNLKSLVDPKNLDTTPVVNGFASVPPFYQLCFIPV
# [22] = target: T3, High affinity nerve growth factor receptor; test: Inhibition of human TrkA
# Target sequence in this assay (P04629 whole entry): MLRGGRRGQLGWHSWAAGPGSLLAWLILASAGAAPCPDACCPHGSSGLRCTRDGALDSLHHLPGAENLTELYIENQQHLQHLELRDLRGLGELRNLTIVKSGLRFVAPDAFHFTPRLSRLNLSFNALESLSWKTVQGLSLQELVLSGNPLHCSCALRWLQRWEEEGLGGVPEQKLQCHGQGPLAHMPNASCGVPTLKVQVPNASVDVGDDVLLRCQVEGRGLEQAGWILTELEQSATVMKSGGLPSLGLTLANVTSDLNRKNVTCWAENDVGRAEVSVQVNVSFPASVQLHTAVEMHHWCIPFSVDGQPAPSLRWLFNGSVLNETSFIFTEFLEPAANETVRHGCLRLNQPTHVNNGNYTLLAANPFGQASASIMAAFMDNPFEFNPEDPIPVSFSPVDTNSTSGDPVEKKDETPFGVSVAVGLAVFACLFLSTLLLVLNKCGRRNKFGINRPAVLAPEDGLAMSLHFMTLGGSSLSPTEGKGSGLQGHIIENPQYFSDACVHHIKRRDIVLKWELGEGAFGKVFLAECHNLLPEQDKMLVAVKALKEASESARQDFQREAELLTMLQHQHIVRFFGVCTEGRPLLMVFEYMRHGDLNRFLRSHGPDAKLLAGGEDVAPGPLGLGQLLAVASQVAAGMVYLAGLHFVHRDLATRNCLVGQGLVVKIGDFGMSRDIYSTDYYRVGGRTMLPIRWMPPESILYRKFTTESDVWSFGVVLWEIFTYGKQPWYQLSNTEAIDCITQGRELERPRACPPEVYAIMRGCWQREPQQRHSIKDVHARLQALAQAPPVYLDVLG
# [23] = target: T5, RAF proto-oncogene serine/threonine-protein kinase (Homo sapiens, UniProt P04049); settings: 10 uM
# T5 sequence (P04049 whole entry): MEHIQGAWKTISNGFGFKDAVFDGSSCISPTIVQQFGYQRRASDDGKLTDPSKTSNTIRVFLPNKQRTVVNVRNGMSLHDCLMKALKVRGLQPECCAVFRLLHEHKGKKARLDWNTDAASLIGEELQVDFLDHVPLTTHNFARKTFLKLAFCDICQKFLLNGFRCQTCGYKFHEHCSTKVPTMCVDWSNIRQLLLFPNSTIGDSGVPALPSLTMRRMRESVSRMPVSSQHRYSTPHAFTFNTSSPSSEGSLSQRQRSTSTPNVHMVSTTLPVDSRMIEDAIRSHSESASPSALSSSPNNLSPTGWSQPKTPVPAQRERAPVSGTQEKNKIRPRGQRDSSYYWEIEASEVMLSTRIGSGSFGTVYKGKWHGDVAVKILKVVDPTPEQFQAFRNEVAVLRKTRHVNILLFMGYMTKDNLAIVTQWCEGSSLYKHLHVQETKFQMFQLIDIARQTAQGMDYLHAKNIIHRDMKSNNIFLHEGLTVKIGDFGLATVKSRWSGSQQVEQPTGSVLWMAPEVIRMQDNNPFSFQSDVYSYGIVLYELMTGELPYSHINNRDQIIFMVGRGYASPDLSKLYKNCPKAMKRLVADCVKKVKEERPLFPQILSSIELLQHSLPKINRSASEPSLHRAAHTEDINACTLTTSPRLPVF
# [24] = target: T5, RAF proto-oncogene serine/threonine-protein kinase; test: Inhibition of cRaf
# Cytochrome P450 2D6 = Cytochrome P450 2D6 (Homo sapiens, UniProt P10635); test: Inhibition of human CYP2D6; format: ADME
# Chain of Cytochrome P450 2D6 (P10635 whole entry): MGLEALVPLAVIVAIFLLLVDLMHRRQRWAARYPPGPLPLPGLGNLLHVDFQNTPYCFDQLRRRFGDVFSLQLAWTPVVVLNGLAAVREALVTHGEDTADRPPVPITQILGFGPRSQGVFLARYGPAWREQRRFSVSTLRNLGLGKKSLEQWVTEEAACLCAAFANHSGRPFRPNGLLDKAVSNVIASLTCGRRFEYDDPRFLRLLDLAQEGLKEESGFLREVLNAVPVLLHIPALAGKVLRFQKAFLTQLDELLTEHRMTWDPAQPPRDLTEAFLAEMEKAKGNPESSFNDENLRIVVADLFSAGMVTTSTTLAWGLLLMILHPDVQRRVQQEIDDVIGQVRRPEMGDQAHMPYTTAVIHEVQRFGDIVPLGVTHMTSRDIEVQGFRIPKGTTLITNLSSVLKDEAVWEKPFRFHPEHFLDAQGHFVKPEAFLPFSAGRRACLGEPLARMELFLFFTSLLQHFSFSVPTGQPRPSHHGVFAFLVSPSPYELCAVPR
# CHO [25] = test: Cytotoxicity against CHO cells; format: cell-based; settings: Cricetulus griseus
# CHO [26] = test: Cytotoxicity against CHO cells at 100 uM; format: cell-based, Cricetulus griseus; settings: chinese hamster
# [27] = target: T1, Mitogen-activated protein kinase 14; test: Inhibition of human p38alpha using biotinylated ATF2 as substrate at 60 uM preincubated for 1 hr measured after 1 hr by FRET assay
# T1 sequence (Q16539 whole entry): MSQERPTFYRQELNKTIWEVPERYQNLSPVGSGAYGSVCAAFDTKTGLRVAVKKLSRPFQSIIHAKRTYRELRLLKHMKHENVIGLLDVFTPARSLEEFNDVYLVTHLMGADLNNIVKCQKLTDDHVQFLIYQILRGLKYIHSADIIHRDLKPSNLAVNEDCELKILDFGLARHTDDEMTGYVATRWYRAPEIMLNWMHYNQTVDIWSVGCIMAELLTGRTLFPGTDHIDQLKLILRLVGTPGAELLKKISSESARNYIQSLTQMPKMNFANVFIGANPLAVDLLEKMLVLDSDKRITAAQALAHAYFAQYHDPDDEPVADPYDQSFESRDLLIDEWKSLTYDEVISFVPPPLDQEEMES
compound,measurement,setting,value
Cc1ccc2c(NC3CC3)noc2c1-c1ccc2c(c1)NC(=O)C2(C)C,IC50,Blood,50 nM
Cc1nnc(-c2ccc(C)c(-c3ccc4c(c3)NC(=O)C4(C)C)c2)[nH]1,IC50,[1],87 nM
Cc1ccc2c(NC3CC3)noc2c1-c1ccc2c(c1)NC(=O)C21CCC(F)(F)CC1,Activity,CHO [2],56%
same,Stability,Liver microsomes [3],Stable
same,IC50,Blood,10.7 nM
same,Papp A→B at 12.5 µM,[4],10 ×10⁻⁶ cm/s
same,"metabolised at 0.5 h, 5 µM",[5],25%
same,"metabolised at 0.5 h, 5 µM",[6],32%
same,Papp B→A at 12.5 µM,[7],4 ×10⁻⁶ cm/s
Cc1nnc(-c2ccc(C)c(-c3ccc4c(c3)NC(=O)C43CCOCC3)c2)[nH]1,AUC(0-inf),[8],11700 ng·h/mL
same,MRT,[9],4 h
same,Stability,Liver microsomes [10],Stable
same,IC50,Cytochrome P450 3A4,> 25 µM
same,inhibition,Rattus norvegicus,Dose-dependent effect
same,ED50,Rattus norvegicus; po,0.69 mg/kg
same,clearance,[11],4.2 mL/min/kg
same,IC50,[12],10 µM
same,AUC(0-inf),[13],4060 ng·h/mL
same,inhibition,[14],> 50%
same,IC50,Cytochrome P450 1A2,> 25 µM
same,IC50,[1],7.6 nM
same,Activity,CHO [2],48%
same,Stability,Liver microsomes [15],Stable
same,Cmax,[16],1720 ng/mL
same,Vd,[17],1 L/kg
same,IC50,Cytochrome P450 2C19,> 25 µM
same,Stability,Liver microsomes [3],Stable
same,bioavailability,[18],29%
same,Cmax,[19],1100 ng/mL
same,inhibition at 10 µM,hERG,49%
same,inhibition,[20],> 50%
same,half-life,[21],186 min
same,IC50,Blood,93 nM
same,IC50,Cytochrome P450 2C9,> 25 µM
same,Papp A→B at 12.5 µM,[4],18 ×10⁻⁶ cm/s
same,IC50,[22],7.7 µM
same,"metabolised at 0.5 h, 5 µM",[5],23%
same,"metabolised at 0.5 h, 5 µM",[6],< 5%
same,inhibition,[23],> 50%
same,Papp B→A at 12.5 µM,[7],27 ×10⁻⁶ cm/s
same,IC50,[24],1600 nM
same,IC50,Cytochrome P450 2D6,> 25 µM
Cc1ccc2c(NC3CC3)noc2c1-c1ccc2c(c1)NC(=O)C21CCCC1,IC50,Blood,2 nM
Cc1ccc2c(N)noc2c1-c1ccc2c(c1)NC(=O)C21CCC(F)(F)CC1,IC50,[1],1.2 nM
same,IC50,Blood,137 nM
O=C1Nc2cc(-c3cccc4c(NC5CC5)noc34)c(Cl)cc2C12CCCC2,IC50,Blood,438 nM
Cc1ccc(-c2nnc(C3CC3)[nH]2)cc1-c1ccc2c(c1)NC(=O)C21CCCC1,IC50,[1],135 nM
Cc1cnc(-c2ccc(C)c(-c3ccc4c(c3)NC(=O)C43CCOCC3)c2)[nH]1,Stability,Liver microsomes [10],Stable
same,IC50,[1],173 nM
same,Stability,Liver microsomes [15],Stable
Cc1ccc(-c2ncn[nH]2)cc1-c1ccc2c(c1)NC(=O)C21CCCC1,IC50,Blood,253 nM
Cc1noc(-c2ccc(C)c(-c3ccc4c(c3)NC(=O)C43CCCC3)c2)n1,Stability,Liver microsomes [10],Stable
same,IC50,[1],741 nM
same,Stability,Liver microsomes [15],Stable
Cc1nnc(-c2ccc(C)c(-c3ccc4c(c3)NC(=O)C43CCN(S(C)(=O)=O)CC3)c2)[nH]1,AUC(0-inf),[8],1370 ng·h/mL
same,MRT,[9],1.8 h
same,IC50,CHO [25],100 µM
same,clearance,[11],17.2 mL/min/kg
same,AUC(0-inf),[13],1030 ng·h/mL
same,Cmax,[16],1300 ng/mL
same,Vd,[17],1.75 L/kg
same,Stability,Liver microsomes [3],Stable
same,bioavailability,[18],13%
same,Cmax,[19],632 ng/mL
same,half-life,[21],228 min
same,IC50,Blood,50 nM
same,Papp A→B at 12.5 µM,[4],2 ×10⁻⁶ cm/s
same,"metabolised at 0.5 h, 5 µM",[5],< 5%
same,"metabolised at 0.5 h, 5 µM",[6],6%
same,Papp B→A at 12.5 µM,[7],45 ×10⁻⁶ cm/s
Cc1nnc(-c2ccc(C)c(-c3ccc4c(c3)NC(=O)C43CCC3)c2)[nH]1,IC50,Blood,624 nM
Cc1nnc(-c2ccc(C)c(-c3ccc4c(c3)NC(=O)C43CCC(F)(F)CC3)c2)[nH]1,IC50,CHO [25],20 µM
same,Stability,Liver microsomes [3],Stable
same,IC50,Blood,98 nM
same,"metabolised at 0.5 h, 5 µM",[5],5%
same,"metabolised at 0.5 h, 5 µM",[6],< 5%
Cc1nc(-c2ccc(C)c(-c3ccc4c(c3)NC(=O)C43CCCC3)c2)no1,Stability,Liver microsomes [10],Stable
same,IC50,[1],583 nM
same,Stability,Liver microsomes [15],Stable
Cc1nnc(-c2ccc(C)c(-c3ccc4c(c3)NC(=O)C43CCCC3)c2)[nH]1,Stability,Liver microsomes [10],Stable
same,Activity,CHO [26],53%
same,IC50,[1],7.4 nM
same,Stability,Liver microsomes [15],Stable
same,Stability,Liver microsomes [3],Stable
same,IC50,Blood,127 nM
same,"metabolised at 0.5 h, 5 µM",[5],15%
same,"metabolised at 0.5 h, 5 µM",[6],13%
Cc1ccc2c(N)n[nH]c2c1-c1ccc2c(c1)NC(=O)C21CCOCC1,inhibition,[27],60%
Cc1ccc2c(N)noc2c1-c1ccc2c(c1)NC(=O)C2(C)C,IC50,Blood,731 nM
Cc1ccc2c(N)noc2c1-c1ccc2c(c1)NC(=O)C21CCOCC1,AUC(0-inf),[8],961 ng·h/mL
same,MRT,[9],2.5 h
same,clearance,[11],13.8 mL/min/kg
same,AUC(0-inf),[13],1230 ng·h/mL
same,IC50,[1],5 nM
same,Activity,CHO [2],16%
same,Cmax,[16],752 ng/mL
same,Vd,[17],2 L/kg
same,Stability,Liver microsomes [3],Stable
same,bioavailability,[18],8%
same,Cmax,[19],141 ng/mL
same,half-life,[21],114 min
same,IC50,Blood,145 nM
same,Papp A→B at 12.5 µM,[4],28 ×10⁻⁶ cm/s
same,"metabolised at 0.5 h, 5 µM",[5],9%
same,"metabolised at 0.5 h, 5 µM",[6],3%
same,Papp B→A at 12.5 µM,[7],16 ×10⁻⁶ cm/s
Cc1ccn2c(N)nnc2c1-c1ccc2c(c1)NC(=O)C21CCCC1,IC50,[1],34 nM
same,IC50,Blood,2110 nM
Cc1ccc2c(NC3CC3)noc2c1-c1ccc2c(c1)NC(=O)C21CCOCC1,AUC(0-inf),[8],3370 ng·h/mL
same,MRT,[9],4.6 h
same,IC50,CHO [25],49 µM
same,clearance,[11],3.2 mL/min/kg
same,AUC(0-inf),[13],5270 ng·h/mL
same,IC50,[1],0.16 nM
same,Cmax,[16],1480 ng/mL
same,Vd,[17],0.8 L/kg
same,Stability,Liver microsomes [3],Stable
same,bioavailability,[18],6%
same,Cmax,[19],479 ng/mL
same,half-life,[21],174 min
same,IC50,Blood,8.4 nM
same,Papp A→B at 12.5 µM,[4],26 ×10⁻⁶ cm/s
same,"metabolised at 0.5 h, 5 µM",[5],18%
same,"metabolised at 0.5 h, 5 µM",[6],26%
same,Papp B→A at 12.5 µM,[7],16 ×10⁻⁶ cm/s
O=C1Nc2cc(-c3cccc4c(NC5CC5)noc34)ccc2C12CCCC2,IC50,[1],38 nM
same,IC50,Blood,1260 nM
Cc1ncc(-c2ccc(C)c(-c3ccc4c(c3)NC(=O)C43CCOCC3)c2)[nH]1,Stability,Liver microsomes [10],Stable
same,IC50,[1],880 nM
same,Stability,Liver microsomes [15],Stable
